The source made the active and inactive calls. The rule behind the calls is not given here.
Assays:
LTC-14 [1] = assay: Inhibition of rat LTC-14 cells activation assessed decrease in TGF-beta1 induced collagen 1 protein expression at 0.5 uM incubated for 24 hrs by Western blot analysis; assay type: functional, cell-based
How it was run: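 LTC-14 cells were treated for 24 h with compound (0.5 μM) plus TGF-β1 (0.5 ng/mL in the text, 5 ng/mL in the methods). Lysates were run on 10% SDS-PAGE, transferred to PVDF and probed with rabbit anti-collagen I, with β-actin as reference. Bands were quantified by densitometry versus TGF-β1 alone.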

[2] = molecular target: T1, Vitamin D3 receptor (Homo sapiens) (UniProt P11473); assay: Binding affinity to VDR (unknown origin) at 1 uM by fluorescence polarization assay relative to calcipotriol
T1 sequence (whole entry): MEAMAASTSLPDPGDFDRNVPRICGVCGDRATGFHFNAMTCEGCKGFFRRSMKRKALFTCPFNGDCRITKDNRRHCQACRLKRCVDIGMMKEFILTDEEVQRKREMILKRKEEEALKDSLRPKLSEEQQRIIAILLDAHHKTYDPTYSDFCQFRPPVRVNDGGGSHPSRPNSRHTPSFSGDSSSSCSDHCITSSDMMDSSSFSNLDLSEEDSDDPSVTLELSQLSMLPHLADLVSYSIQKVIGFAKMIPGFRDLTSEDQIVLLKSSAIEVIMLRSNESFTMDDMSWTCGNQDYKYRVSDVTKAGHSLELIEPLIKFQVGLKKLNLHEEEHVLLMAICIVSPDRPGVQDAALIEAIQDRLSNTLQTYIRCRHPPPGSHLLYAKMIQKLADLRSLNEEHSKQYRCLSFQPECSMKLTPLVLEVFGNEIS
How it was run: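 PolarScreen VDR competitor fluorescence polarization assay with compounds at 1 μM in triplicate. Read-out used 535 nm excitation and 590 nm emission filters.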

LTC-14 [3] = assay: Inhibition of rat LTC-14 cells activation assessed decrease in TGF-beta1 induced Acta2 mRNA expression at 0.5 uM incubated for 24 hrs by q-PCR analysis; assay type: functional, cell-based
How it was run: (§1)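 Immortalized rat PSC line LTC-14, about 1×10^5 cells per well, was grown 24 h at 37 °C in 5% CO2. Cells then received compound (0.5 μM) plus TGF-β1 for 24 h; TGF-β1 is stated as 0.5 ng/mL in the text and 5 ng/mL in the methods. Col1a1 and Acta2 mRNA were measured by RT-qPCR. Mean ± SD versus TGF-β1 alone.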

LTC-14 [4] = assay: Inhibition of rat LTC-14 cell activation assessed decrease in TGF-beta1 induced Colla1 mRNA expression at 0.5 uM incubated for 24 hrs by q-PCR analysis; assay type: functional; how it was run: as §1
[5] = Cytotoxicity against rat LTC-14 cells assessed as reduction in cell proliferation incubated for 24 hrs by MTT assay; assay type: cell-based; details: LTC-14, 24 h

RBA ([2]; filed as agonist)	RBA [2]	SMILES	inhibition (LTC-14 [1])	inhibition (LTC-14 [3])	inhibition (LTC-14 [4])	IC50 [5]
67%	–	CCn1cc(C(CC)(CC)c2ccc(OCC(C)O)c(C)c2)cc1C(=O)NCC1CCOCC1 (stereo not given)	Active	Active	Active	> 10 µM
62%	–	CCn1cc(C(CC)(CC)c2ccc(OCC(C)O)c(C)c2)cc1C(=O)NCCCN1CCN(C)CC1 (stereo not given)	Active	Active	Active	> 10 µM
–	27%	CCN(CC)CCCNC(=O)c1cc(C(CC)(CC)c2ccc(OCCCCC(O)(CC)CC)c(C)c2)cn1CC	Active	Active	Active	> 10 µM
–	26%	CCN(CC)CCCNC(=O)c1ccc(C(CC)(CC)c2ccc(OCCCCC(C)(C)O)c(C)c2)n1CC	Active	Active	Active	> 10 µM
–	33%	CCN(CC)CCCNC(=O)c1ccc(C(CC)(CC)c2ccc(OCCCCCC(O)(CC)CC)c(C)c2)n1CC	Active	Active	Active	> 10 µM
–	33%	CCN(CC)CCCNC(=O)c1cc(C(CC)(CC)c2ccc(OCCCCC(C)(C)O)c(C)c2)cn1CC	Active	Active	Active	> 10 µM
–	23%	CCN(CC)CCCNC(=O)c1ccc(C(CC)(CC)c2ccc(OCCCC(O)(CC)CC)c(C)c2)n1CC	Active	Active	Active	> 10 µM

— ChEMBL document CHEMBL4765486, “Novel Nonsecosteroidal Vitamin D Receptor Modulator Combined with Gemcitabine Enhances Pancreatic Cancer Therapy through Remodeling of the Tumor Microenvironment” (J Med Chem, 2021)
